ChEMBL document CHEMBL3286381 (J Med Chem, 2014)
Calls of active or inactive are those of the source. No cut-off for these calls is given here.

Tests used:
[1] = target: T1, Ectonucleoside triphosphate diphosphohydrolase 8 (Homo sapiens) (UniProt Q5MY95); test: Inhibition of human NTPDase-8 using ATP as substrate assessed as inorganic phosphate release at 100 uM after 15 mins relative to control
T1 sequence (whole entry): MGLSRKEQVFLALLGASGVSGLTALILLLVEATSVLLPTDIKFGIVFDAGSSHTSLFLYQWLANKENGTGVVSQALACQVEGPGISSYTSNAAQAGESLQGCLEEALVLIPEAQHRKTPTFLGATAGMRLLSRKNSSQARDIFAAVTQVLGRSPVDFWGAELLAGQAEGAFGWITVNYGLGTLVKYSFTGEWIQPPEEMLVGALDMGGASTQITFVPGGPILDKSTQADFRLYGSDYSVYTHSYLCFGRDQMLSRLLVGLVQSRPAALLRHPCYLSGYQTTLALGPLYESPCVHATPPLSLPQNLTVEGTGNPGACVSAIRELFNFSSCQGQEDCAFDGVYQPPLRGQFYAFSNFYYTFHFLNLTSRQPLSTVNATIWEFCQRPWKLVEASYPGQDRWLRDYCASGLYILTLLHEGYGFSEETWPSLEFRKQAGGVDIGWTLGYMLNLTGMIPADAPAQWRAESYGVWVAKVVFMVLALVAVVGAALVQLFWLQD
Summary of the method: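 Protein extracts are from COS-7 cells transiently transfected with human NTPDase1, 2, 3 or 8. Extract is preincubated for 3 min at 37 °C in Tris–Ringer buffer (pH 7.3). […] Three experiments in triplicate.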

[2] = target: T2, Ectonucleotide pyrophosphatase/phosphodiesterase family member 1 (Homo sapiens, UniProt P22413); test: Mixed type inhibition of human NPP1 using pNP-TMP as substrate assessed as dissociation constant for enzyme-inhibitor-substrate complex after 20 mins by Dixon and Cornish-Bowden method
T2 sequence (P22413 whole entry): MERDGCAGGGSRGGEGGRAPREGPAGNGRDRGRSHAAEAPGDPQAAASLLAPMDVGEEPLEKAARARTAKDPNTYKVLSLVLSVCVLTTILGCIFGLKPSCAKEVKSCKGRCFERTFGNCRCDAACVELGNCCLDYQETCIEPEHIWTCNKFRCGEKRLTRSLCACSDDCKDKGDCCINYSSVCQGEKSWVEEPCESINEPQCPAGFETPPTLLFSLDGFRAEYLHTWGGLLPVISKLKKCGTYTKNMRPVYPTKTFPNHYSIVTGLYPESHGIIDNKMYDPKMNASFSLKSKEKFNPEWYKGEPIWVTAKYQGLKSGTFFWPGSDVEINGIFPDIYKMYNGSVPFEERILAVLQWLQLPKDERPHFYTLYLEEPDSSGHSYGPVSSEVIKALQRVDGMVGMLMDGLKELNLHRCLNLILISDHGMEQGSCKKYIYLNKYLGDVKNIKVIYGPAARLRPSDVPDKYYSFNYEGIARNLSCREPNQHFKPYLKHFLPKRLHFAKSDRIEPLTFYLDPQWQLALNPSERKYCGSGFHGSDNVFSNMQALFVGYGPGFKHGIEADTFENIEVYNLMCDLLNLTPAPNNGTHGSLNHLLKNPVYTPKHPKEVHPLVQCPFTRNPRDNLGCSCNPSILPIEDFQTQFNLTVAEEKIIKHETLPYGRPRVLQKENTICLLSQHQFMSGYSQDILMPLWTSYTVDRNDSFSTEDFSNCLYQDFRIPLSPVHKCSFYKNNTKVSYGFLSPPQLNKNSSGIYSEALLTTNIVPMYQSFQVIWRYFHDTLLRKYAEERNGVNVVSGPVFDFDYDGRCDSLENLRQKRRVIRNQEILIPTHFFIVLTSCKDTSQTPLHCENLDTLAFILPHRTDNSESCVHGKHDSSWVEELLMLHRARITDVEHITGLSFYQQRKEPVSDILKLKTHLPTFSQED
Summary of the method: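 Human NPP1 (COS-7 lysate) is tested with pNP-TMP hydrolysis at 37 °C in pH 8.5 Tris buffer, reading p-nitrophenol at […]. Substrate is 25, 50 and 100 μM, and inhibitor is 0, 25, 50 and 100 μM. Inhibition type, Ki and Ki′ (EIS complex dissociation constant) come from Dixon and Cornish–Bowden plots of three independent experiments.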

[3] = target: T3, P2Y purinoceptor 11 (Homo sapiens) (UniProt Q96G91); test: Agonist activity at human P2Y11 receptor expressed in human 1321N1 cells assessed as increase of intracellular calcium level up to 10 uM after 30 mins using fura-2 AM by fluorescence assay; format: functional, cell-based
T3 sequence (whole entry): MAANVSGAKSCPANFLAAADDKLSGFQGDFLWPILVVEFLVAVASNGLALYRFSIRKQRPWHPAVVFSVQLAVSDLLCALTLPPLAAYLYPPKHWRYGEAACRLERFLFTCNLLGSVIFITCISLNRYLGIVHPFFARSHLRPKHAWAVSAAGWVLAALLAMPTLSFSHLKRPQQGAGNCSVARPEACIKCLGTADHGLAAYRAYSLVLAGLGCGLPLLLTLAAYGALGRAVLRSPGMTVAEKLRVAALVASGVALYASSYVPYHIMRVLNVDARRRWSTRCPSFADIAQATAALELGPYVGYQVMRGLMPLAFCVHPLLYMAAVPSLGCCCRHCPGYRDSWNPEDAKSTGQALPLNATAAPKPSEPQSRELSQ

[4] = target: P2Y purinoceptor 2 (Homo sapiens) (UniProt P41231); test: Antagonist activity at human P2Y2 receptor expressed in human 1321N1 cells assessed as effect on UTP-induced effect; format: cell-based
[5] = target: T4, Alkaline phosphatase, tissue-nonspecific isozyme (Homo sapiens) (UniProt P05186); test: Inhibition of TNAP (unknown origin) using ATP as substrate assessed as inorganic phosphate release at 100 uM after 15 mins relative to control
T4 sequence (whole entry): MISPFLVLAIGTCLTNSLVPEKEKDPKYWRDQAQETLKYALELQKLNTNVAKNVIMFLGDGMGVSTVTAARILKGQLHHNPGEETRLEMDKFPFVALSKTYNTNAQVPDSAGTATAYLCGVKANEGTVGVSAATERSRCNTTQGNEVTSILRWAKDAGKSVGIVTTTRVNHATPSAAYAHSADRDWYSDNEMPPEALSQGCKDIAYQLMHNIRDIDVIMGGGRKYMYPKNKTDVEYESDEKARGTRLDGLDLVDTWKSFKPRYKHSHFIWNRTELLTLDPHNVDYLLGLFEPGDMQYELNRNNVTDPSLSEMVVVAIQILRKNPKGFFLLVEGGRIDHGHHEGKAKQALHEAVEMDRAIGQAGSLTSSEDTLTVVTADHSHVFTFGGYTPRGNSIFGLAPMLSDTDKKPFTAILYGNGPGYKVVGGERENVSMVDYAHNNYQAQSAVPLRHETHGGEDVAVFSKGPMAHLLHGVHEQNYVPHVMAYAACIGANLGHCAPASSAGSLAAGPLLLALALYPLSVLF

[6] = target: P2Y purinoceptor 2 (Homo sapiens) (UniProt P41231); test: Agonist activity at human P2Y2 receptor expressed in human 1321N1 cells assessed as increase of intracellular calcium level at 100 uM after 30 mins using fura-2 AM by fluorescence assay; format: functional, cell-based
P2Y purinoceptor 11 = target: T5, P2Y purinoceptor 11 (Homo sapiens, UniProt Q96G91); test: Agonist activity at human P2Y11 receptor expressed in human 1321N1 cells assessed as increase of intracellular calcium level after 30 mins using fura-2 AM by fluorescence assay; format: functional, cell-based
T5 sequence (Q96G91 whole entry): T3 sequence (whole entry)

Chain of P2Y purinoceptor 2 (Homo sapiens) (P41231 whole entry): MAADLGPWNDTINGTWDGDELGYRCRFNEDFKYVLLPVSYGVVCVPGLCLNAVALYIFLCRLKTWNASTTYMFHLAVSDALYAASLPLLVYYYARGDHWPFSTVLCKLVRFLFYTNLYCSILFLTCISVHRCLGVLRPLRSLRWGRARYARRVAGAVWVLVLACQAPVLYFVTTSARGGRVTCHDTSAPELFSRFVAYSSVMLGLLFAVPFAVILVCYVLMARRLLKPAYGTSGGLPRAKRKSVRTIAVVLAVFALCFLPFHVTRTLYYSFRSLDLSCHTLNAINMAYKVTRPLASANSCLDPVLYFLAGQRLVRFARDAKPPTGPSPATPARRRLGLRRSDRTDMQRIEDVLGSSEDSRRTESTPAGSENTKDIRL

Row | Compound | inhibition [1] [%] | Ki [2] [µM] | Activity [3] | inhibition [4] | inhibition [5] [%] | Activity [6] | EC50 (P2Y purinoceptor 11) [µM]
1 | Nc1ncnc2c1ncn2[C@@H]1O[C@H](CO[P@@](O)(=S)OP(=O)(O)C(Cl)(Cl)P(=O)(O)O)[C@@H](O)[C@H]1O | 0.5 | – | – | – | – | – | –
2 | Nc1ncnc2c1ncn2[C@@H]1O[C@H](CO[P@](O)(=S)OP(=O)(O)CP(=O)(O)O)[C@@H](O)[C@H]1O | 0.5 | 4.5 | inactive | – | – | – | –
3 | Nc1ncnc2c1ncn2[C@@H]1O[C@H](CO[P@](O)(=S)OP(=O)(O)C(Cl)(Cl)P(=O)(O)O)[C@@H](O)[C@H]1O | 4.9 | – | – | inactive | 17 | inactive | –
4 | Nc1ncnc2c1ncn2[C@@H]1O[C@H](COP(=O)(O)CP(=O)(O)OP(O)(O)=S)[C@@H](O)[C@H]1O | 7 | – | – | inactive | 8 | inactive | –
5 | Nc1ncnc2c1ncn2[C@@H]1O[C@H](CO[P@@](O)(=S)OP(=O)(O)CP(=O)(O)O)[C@@H](O)[C@H]1O | 1.5 | – | – | – | – | – | 0.9
